A short description of series [1]: melting temperature; fluorescence melt of hairpins on a sequencing array, two-state fit, raised by 9.35 °C to match UV melts. The note with it: sodium 0.088 M. The method in brief: (§1)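 Melting temperature and folding enthalpy were derived from bootstrapped two-state fits. The fitted temperatures were raised by 9.35 °C to agree with UV melts, and four replicates were combined by inverse variance. The underlying data were Cy3 fluorescence images of library hairpins, with annealed Cy3 and quencher oligos, on a sequenced MiSeq flow cell in 50 mM Na-HEPES pH 8.0, 25 mM NaCl, taken in 2.5 °C steps up to 60 °C, normalised to pre-quench Cy3 and to control constructs.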

Series [2] in a line: folding enthalpy; higher = less favourable; fluorescence melt of hairpins on a sequencing array, two-state fit. The note with it: sodium 0.088 M. The method in brief:
as §1

As for GTCTCAGGAAACTGAGAC (((((((....))))))), the Tm in series [1] turned out to be 59.5 °C. Further, the folding enthalpy in series [2] is -46.1 kcal/mol.
With GCAACCGAAAGGTCATGC ((((((....)))..))), the Tm in series [1] turned out to be 32.3 °C. Moreover, in series [2], the folding enthalpy is -13 kcal/mol.
GTACTTGCGAAAGCATAC (((..(((....)))))): the Tm in series [1] amounted to 30.2 °C. Besides, the folding enthalpy in series [2] was -9 kcal/mol.
The like results for GCATAGTCGAAAGACTGC (((..(((....)))))) were, in that order, 43.1 °C and -15.2 kcal/mol.
Regarding GCTCAGCGAAAGCCTAGC (((..((....))..))), in series [1], the Tm was 36.1 °C. The folding enthalpy in series [2] was -19.7 kcal/mol.
In the case of GTAGAGGGAAACCTCCAC ((.((((....)))).)), the Tm in series [1] was found to be 31.2 °C. In addition, the folding enthalpy in series [2] was -16.7 kcal/mol.
For GGTCCCGAAAGGGGTACC ((((((....)))..))), the Tm in series [1] came out at 44.9 °C. For the same sequence, the folding enthalpy in series [2] is -17.2 kcal/mol.
The like results for GAGAACGGAAACGCTCTC ((((.((....)).)))) were, in that order, 43.2 °C and -28.6 kcal/mol.
For GTCCCCGAAAGGGGAGAC ((((((....)))..))), the Tm in series [1] was 54.2 °C. In addition, in series [2], the folding enthalpy was -8.25 kcal/mol.
Taken in the same sequence, the figures for GCGGGTGGAAACGTCCGC ((((..(....)..)))) were 53 °C and -32 kcal/mol.
On to GTTACACCGAAAGGTAAC (((..(((....)))))), for which the Tm in series [1] stood at 31.8 °C. In addition, the folding enthalpy in series [2] was -15.8 kcal/mol.
For the sequence GAGGTGCGAAAGCAACTC (((.(((....))).))), the Tm in series [1] is 66.5 °C. Further, the folding enthalpy in series [2] is -26.2 kcal/mol.
Consider GGACTCGAAAGAGCCTCC ((((((....)))..))), for which the Tm in series [1] is 42.7 °C. Further, in series [2], the folding enthalpy is -16.9 kcal/mol.
Taken in the same sequence, the figures for CGCTCCGGAAACGGCGCG (((.(((....))).))) were 56.9 °C and -39.5 kcal/mol.
For the sequence GACGGCGAAAGCCAGGTC ((((((....)))..))), in series [1], the Tm turned out to be 46.6 °C. Moreover, the folding enthalpy in series [2] is -16.5 kcal/mol.
With GATCTCATATGAGATC ((((((....)))))), the Tm in series [1] is 54.2 °C. The folding enthalpy in series [2] was -43.8 kcal/mol.
GAGTACGAAAGTAGCCTC ((((((....)))..))): in series [1], the Tm is 27.3 °C. In series [2], the folding enthalpy is -11.8 kcal/mol.
As for GCGGGTTCCGC ((((...)))), the Tm in series [1] came out at 57.2 °C. Also, in series [2], the folding enthalpy is -25.4 kcal/mol.
For the sequence GCGAGAGGAAACTTTCGC ((((.((....)).)))), the Tm in series [1] amounted to 48.8 °C. For the same sequence, the folding enthalpy in series [2] was -33.8 kcal/mol.
As to GCTTACCGAAAGGTCAGC (((.(((....))).))), the Tm in series [1] is 50.3 °C. Further, the folding enthalpy in series [2] was -27.8 kcal/mol.
With GCAGTCGAAAGACCTTGC ((((((....)))..))), in series [1], the Tm came to 33.8 °C. Further, in series [2], the folding enthalpy was -13.3 kcal/mol.
With GCCTTGGGAAACCGAGGC ((((.((....)).)))), in series [1], the Tm was 56.6 °C. In addition, the folding enthalpy in series [2] was -39.8 kcal/mol.
With GCTGTGGGAAACCATAGC (((.(((....))).))), the Tm in series [1] was 50 °C. Besides, the folding enthalpy in series [2] is -22.3 kcal/mol.
Consider GCTAAAGGAAACTTTAGC (((((((....))))))), for which the Tm in series [1] was 53.7 °C. Moreover, the folding enthalpy in series [2] was -37.4 kcal/mol.
Take GTGTATGGAAACATATGC (..((((....))))..): the Tm in series [1] was 30.7 °C. The folding enthalpy in series [2] was -24.1 kcal/mol.
The like results for GTCCCCGAAAGGGTGGAC ((((((....)))..))) were, in that order, 48.9 °C and -14.8 kcal/mol.
In the case of GATCTTCGGGAAGATC ((((((....)))))), the Tm in series [1] was 49.5 °C. Further, the folding enthalpy in series [2] was -36.2 kcal/mol.
On to GATCTTCAGTAAGATC ((((((....)))))), for which the Tm in series [1] amounted to 40.7 °C. For the same sequence, the folding enthalpy in series [2] was -30.6 kcal/mol.
GATCCGGTATCGGATC ((((((....)))))): the Tm in series [1] worked out at 63.5 °C. Besides, in series [2], the folding enthalpy is -42.5 kcal/mol.
With GATCTAGAGTAGATC ((((((...)))))), the Tm in series [1] was 34.8 °C. In addition, in series [2], the folding enthalpy is -28.1 kcal/mol.
Consider GCGCACGAAAGTGCCGC ((((((....))).))), for which the Tm in series [1] turned out to be 62 °C. In series [2], the folding enthalpy was -17.5 kcal/mol.
Taken in the same sequence, the figures for CGCGGAATAGTCCGCG ((((((....)))))) were 68.5 °C and -25.5 kcal/mol.
For GTCCCCCGAAAGGGTGAC (((.(((....))).))), the Tm in series [1] came out at 52.5 °C. Besides, the folding enthalpy in series [2] was -28.1 kcal/mol.
As for GCGCTGCGAAAGCCGTGC ((.(.((....)).).)), the Tm in series [1] was determined as 51.9 °C. The folding enthalpy in series [2] was -21.5 kcal/mol.
Turning to GGTGTCGAAAGACCTACC ((((((....)))..))), the Tm in series [1] was 33.8 °C. The folding enthalpy in series [2] is -16.1 kcal/mol.
GCATTGCGAAAGCTCTGC (((..((....))..))): the Tm in series [1] came to 39.2 °C. In series [2], the folding enthalpy was -23.5 kcal/mol.
In the case of GTACGGGAAACCGTAC ((((((....)))))), in series [1], the Tm was determined as 63.2 °C. Further, the folding enthalpy in series [2] is -27.9 kcal/mol.
The like results for GCAAACGAAAGTTACTGC ((((((....)))..))) were, in that order, 27.3 °C and -13.3 kcal/mol.
For the sequence GGGTGAGGAAACTCACTC (.(((((....))))).), the Tm in series [1] stood at 53.9 °C. For the same sequence, the folding enthalpy in series [2] was -17.8 kcal/mol.
For GCGGTTGTCCGC ((((....)))), the Tm in series [1] worked out at 58.6 °C. For the same sequence, in series [2], the folding enthalpy was -23.5 kcal/mol.
On to GTGGCGGGAAACCGTCGC (.(.(((....))).).), for which the Tm in series [1] was 50.5 °C. The folding enthalpy in series [2] is -24.9 kcal/mol.
Regarding GCGGCAACCGC ((((...)))), in series [1], the Tm turned out to be 51.7 °C. Besides, in series [2], the folding enthalpy was -23.4 kcal/mol.
For GAGATTGGAAACAATCTC (((((((....))))))), the Tm in series [1] worked out at 56.4 °C. For the same sequence, in series [2], the folding enthalpy is -42.2 kcal/mol.
In the case of GCGGTCGGAAACAACCGC (((((.(....).))))), the Tm in series [1] came to 55.1 °C. The folding enthalpy in series [2] was -34.7 kcal/mol.
Turning to GATCTGTCAGCAGATC ((((((....)))))), the Tm in series [1] was 51.7 °C. In addition, the folding enthalpy in series [2] is -40.7 kcal/mol.
On to GCTCCTCGAAAGAGAAGC (((.(((....))).))), for which the Tm in series [1] stood at 46.1 °C. The folding enthalpy in series [2] was -29.4 kcal/mol.
In the case of GCGGGTGGCCGC ((((....)))), the Tm in series [1] amounted to 62.1 °C. The folding enthalpy in series [2] was -15.8 kcal/mol.
In the case of GCGTATCGAAAGATCCGC (((.(((....))).))), in series [1], the Tm came out at 50.2 °C. In addition, the folding enthalpy in series [2] is -38.1 kcal/mol.
Take GTTGTGGGAAACCACAGC (.(((((....))))).): the Tm in series [1] came out at 49.7 °C. In addition, the folding enthalpy in series [2] was -20 kcal/mol.
Taken in the same sequence, the figures for GATCAGTAATCTGATC ((((((....)))))) were 48.6 °C and -36 kcal/mol.
Taken in the same sequence, the figures for GCTATCCCGAAAGGGAGC (((..(((....)))))) were 38.9 °C and -11.7 kcal/mol.
The like results for GATCGGTCGTCCGATC ((((((....)))))) were, in that order, 60.2 °C and -40.9 kcal/mol.
Take GAAACACGAAAGTGTTC (((.(((....)))))): the Tm in series [1] was found to be 44 °C. In addition, the folding enthalpy in series [2] is -12.7 kcal/mol.
In the case of GCGGAGCGAAAGCTGGGC ((..(((....)))..)), the Tm in series [1] was found to be 43.2 °C. Further, the folding enthalpy in series [2] was -7.98 kcal/mol.
For GCGACCCTTCGC ((((....)))), in series [1], the Tm was 51.1 °C. In addition, in series [2], the folding enthalpy was -26.3 kcal/mol.
For the sequence GAGTAGCGAAAGCTCTC (((.(((....)))))), the Tm in series [1] was determined as 46.2 °C. In addition, the folding enthalpy in series [2] is -17.8 kcal/mol.

Values taken from the array DNA melting data of Ke et al. (doi:10.1101/2024.01.08.574731).
